# Sampled rows, rich in hits. Any-hit rate of the full collection: about 4.1%.
# KCNK9 inh = inhibitors of human KCNK9 two-pore domain potassium channel; 1.2% of 310,000 active; AID 488922; HEK293 KCNK9, FluxOR thallium flux fluorescence; active compounds read low; B-score at 10 µM;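 active = ratio B-score over 3 SD below the library mean, with starting fluorescence within 5 SD of its mean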;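 also: negative B-score means less thallium flux so channel inhibition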
# KCNQ1 act = human KCNQ1 channel potentiation or activation. P51787. CHO-K1 KCNQ1, thallium flux FluxOR fluorescence; active compounds read high. B-score at 10 µM. 0.35% of 310,000 active;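 active = fluorescence ratio B-score, a plate-corrected score, at least three library SD, with initial intensity B-score within 5 SD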
# Target sequence (P51787 whole entry, looked up): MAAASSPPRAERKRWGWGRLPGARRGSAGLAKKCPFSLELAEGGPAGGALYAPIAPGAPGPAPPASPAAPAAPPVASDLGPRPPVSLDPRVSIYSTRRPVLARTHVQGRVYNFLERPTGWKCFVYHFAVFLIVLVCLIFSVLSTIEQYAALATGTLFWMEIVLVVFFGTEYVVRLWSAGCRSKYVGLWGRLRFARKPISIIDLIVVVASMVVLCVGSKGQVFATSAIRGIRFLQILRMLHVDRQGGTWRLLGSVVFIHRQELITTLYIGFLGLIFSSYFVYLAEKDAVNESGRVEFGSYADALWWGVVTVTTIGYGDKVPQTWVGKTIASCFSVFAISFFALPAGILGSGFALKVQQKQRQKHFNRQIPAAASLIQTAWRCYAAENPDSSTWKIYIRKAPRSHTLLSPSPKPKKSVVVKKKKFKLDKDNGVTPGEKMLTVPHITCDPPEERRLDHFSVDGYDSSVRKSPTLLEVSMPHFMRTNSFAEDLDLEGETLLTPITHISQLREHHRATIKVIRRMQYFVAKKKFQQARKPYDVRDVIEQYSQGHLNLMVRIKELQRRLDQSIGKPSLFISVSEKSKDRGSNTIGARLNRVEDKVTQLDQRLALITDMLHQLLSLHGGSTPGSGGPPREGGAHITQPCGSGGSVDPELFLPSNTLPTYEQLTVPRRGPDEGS
#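 Assay system: CHO-K1 cells stably expressing KCNQ1. Medium: assay buffer for compound exposure, DMSO matched across wells. Timing: 37 °C overnight plating, 90-min dark dye load, 20-min compound pretreatment. Signal: kinetic FluxOR fluorescence, 10 s baseline plus 110 s post-stimulus.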
# KCNK3 inh = human KCNK3 channel inhibition, primary screen | O14649 | CHO-KCNK3 thallium flux, FluxOR fluorescence; active compounds read low | B-score at 10 µM | 0.84% of 340,000 active | AID 602410;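 active = B-score under library mean minus 4 SD, starting fluorescence ratio at most library mean plus 5 SD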;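 also: more negative B-score means stronger inhibition of thallium flux through KCNK3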
# Cl transport mod = modulates chloride dependent transport by human KCC2; KCC2 cells, thallium flux FluoZin-2 fluorescence; B-score of Tl+ flux slope (higher = more flux/activation; lower = inhibition) at 10 µM; 2.2% of 190,000 active; AID 1456;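 active = thallium flux slope and its plate-corrected score both differing from the plate sample mean at a set confidence after two filtering rounds, in either direction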;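 also: slope of fluorescence scaled to starting intensity during 10 to 20 s after thallium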
# hERG rescue = hERG (human) protection from proarrhythmic block; 0.51% of 310,000 active; activation (rescue from dofetilide block), less the hit threshold, % at 10 µM; CHO-hERG, FluxOR thallium flux, dofetilide IC70 present;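 active = activation above the mean of controls blocked by dofetilide plus 5 SD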;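 also: thallium influx through hERG after potassium depolarization seen as dye fluorescence rise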
# KCNQ1 inh = human KCNQ1 channel inhibition | 1.3% of 310,000 active | AID 2642 | CHO-K1 KCNQ1, FluxOR thallium flux fluorescence; active compounds read high | B-score at 10 µM | P51787;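 active = compounds whose thallium flux B-score, printed positive for inhibition, exceeds three library SD while starting fluorescence stays within three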;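 also: channel opened by potassium depolarization with thallium stimulus after 20 min compound exposure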
# KCNK9 block conf = confirmation of human KCNK9 potassium channel inhibitors. shares compounds with KCNK9 inh. HEK293 KCNK9 cells, FluxOR thallium flux fluorescence. inhibition, % at 10 µM. 43% of 4,900 active;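 active = thallium signal inhibited by more than 5 SD of the compound-free buffer control wells, on both duplicate plates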;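 also: 0% = assay buffer control wells without compound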
# Kir2-1 spec = selectivity of KCNK9 modulators against mouse Kir2.1. shares compounds with KCNK9 inh. Kir2.1 cells, FluxOR thallium flux fluorescence. inhibition, % at 10 µM. 4% of 4,900 active;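 active = thallium signal drop more than 5 SD beyond the mean of the no-compound control wells, seen in both duplicate plates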;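 also: signal is fluorescence rise after thallium addition divided by baseline fluorescence; plate controls were assay buffer only for no effect and full block by chlorpromazine control for full effect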
# KCNK9 uninduced = non-induced cell nonspecific activity of KCNK9 modulators. shares compounds with KCNK9 inh. non-induced KCNK9-HEK293, FluxOR thallium flux. inhibition, % at 10 µM. 40% of 4,900 active. AID 492997;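 active = thallium signal drop beyond 5 SD of the untreated control mean, on both duplicate plates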;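 also: plate controls were buffer only IC0 wells for no effect and SID17386958 at its maximal inhibitory level for full effect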
# The depositor's hits bear a star; i = inactive; nt = not tested or not shown.
SMILES,KCNK9 inh,KCNQ1 act,KCNK3 inh,Cl transport mod,hERG rescue,KCNQ1 inh,KCNK9 block conf,Kir2-1 spec,KCNK9 uninduced
CN(C(=O)COC(=O)CCc1c[nH]c2ccccc12)C(c1ccccc1)c1ccccc1,-9.5*,i,i,-1.5,-12,i,44%*,i,28%*
COc1ccc(/C=C/C(=O)NNC(=O)c2ccncc2)c(OC)c1,nt,nt,i,nt,nt,nt,nt,nt,nt
CCN(CC)C(=O)Oc1nnc(SC(C)C)n1-c1ccc(Cl)c(Cl)c1,i,i,i,-0.88,-11,i,nt,nt,nt
CC(NCC(=O)Nc1cc(S(=O)(=O)N2CCCCCC2)ccc1Cl)c1ccccc1 (centres undefined),i,i,i,-1.3,-12,i,i,i,i
Cc1ccc(NCc2nnc(SCc3ccc(C#N)cc3)n2Cc2ccco2)c(C)c1,-19*,i,i,-2.4,-15,i,66%*,i,36%*
C/C(=N/OC(=O)C1CC12CCC2)c1ccc(Br)cc1 (centres undefined),i,i,i,-0.061,-10,i,i,i,i
COc1ccc(C(=O)NCCc2cc3c(OC)ccc(OC)c3[nH]c2=O)cc1OC,i,i,i,-1.8,-14,i,nt,nt,nt
Cc1[nH]nc(-c2ccc(O)c(C)c2O)c1Oc1ccccc1,-14*,i,i,-0.84,-17,i,34%*,i,i
CC(=O)c1ccc(NC2=C(N3CCOCC3)C(=O)c3ccccc3C2=O)cc1,i,i,i,-0.35,-4,i,nt,nt,nt
COc1ccc(Cl)cc1NC(=O)CN(C)C(C)C(=O)NC(=O)NC1CCCCC1 (centres undefined),i,i,i,nt,-16,i,i,i,i
Cc1cccc(NCc2ccc(O)c3ncccc23)c1C,i,i,i,0.24,-10,i,nt,nt,nt
C=C(C)COc1ccc(-c2ncncc2-c2ccc(Br)cc2)c(O)c1,i,i,i,nt,-5,i,i,i,i
N/C(=N\OC(=O)c1cccc2ccccc12)c1ccc(Br)cc1,-8.3*,i,i,0,-4,i,35%*,i,28%*
Nc1nc(Nc2ccc(Cl)cc2)nc(NCc2ccco2)c1[N+](=O)[O-],i,i,i,-0.83,-2,i,nt,nt,nt
CCCCCCOC1(c2ccccc2)OC(=O)c2ccccc21 (centres undefined),-15*,i,i,1.7,-14,i,79%*,i,50%*
CCn1cc(CCCC(=O)NCc2cccc(OC)c2)c2ccccc21,i,i,i,nt,-6,i,i,i,i
Cc1[nH]n(-c2ccccc2)c(=O)c1C(C[N+](=O)[O-])c1ccccc1Cl (centres undefined),i,i,i,0.0019,-11,i,nt,nt,nt
CC(C)Cn1c(N)c(C(=O)CSc2n[nH]c(N)n2)c(=O)n(C)c1=O,nt,nt,i,nt,nt,nt,nt,nt,nt
COCCn1nnnc1C(C(C)C)N(Cc1ccccc1)Cc1cc2cc(OC)ccc2[nH]c1=O (centres undefined),nt,nt,i,1.1,nt,nt,nt,nt,nt
CCN(CC(=O)NC(=O)NCc1ccccc1)Cc1ccccc1,i,i,i,nt,-12,i,i,i,26%*
C=CCn1c(N)cc(=O)nc1SCC(=O)Nc1ccc(C(=O)OCC)cc1,i,i,i,nt,-5,i,nt,nt,nt
O=C(Nc1cnc2ccccn2c1=O)c1ccc(Cl)cc1Cl,i,i,i,0.2,-3,i,nt,nt,nt
CCCCCCCCCCOC(=O)Cn1c(COc2ccc(Cl)cc2)[n+](C)c2ccccc21,-10*,i,i,nt,-22,i,72%*,50%*,i
Cc1cccc(Cl)c1NC(=S)NCCc1ccccn1,-8.2*,i,i,0.06,-5,i,44%*,i,28%*
COc1ccc(OC)c(/C=C2\SC(=S)N(NS(=O)(=O)c3ccc(C)cc3)C2=O)c1,i,i,i,nt,-4,i,i,i,i
SMILES,KCNK9 inh,KCNQ1 act,KCNK3 inh,Cl transport mod,hERG rescue,KCNQ1 inh,KCNK9 block conf,Kir2-1 spec,KCNK9 uninduced
COc1ccc(NC(=O)c2cc3sccc3n2Cc2ccc(F)cc2)cc1OC,-12*,i,i,-0.43,-9,i,57%*,i,30%*
COc1ccc(Cl)cc1Nc1nc(C)nc2c1nnn2Cc1ccccc1,i,i,i,nt,-5,i,nt,nt,nt
CC(NC(=O)/C(C#N)=C/c1ccc(C(=O)O)cc1)c1ccccc1 (centres undefined),i,i,i,nt,-12,i,i,i,i
O=S(=O)(c1ccccc1)N1N=C(c2cccs2)CC1c1ccc(Br)cc1 (centres undefined),-13*,i,i,0.087,-11,i,37%*,i,44%*
Cc1cc(OCC(=O)N(C(C)C)C(C)C)ccc1Cl,i,i,i,0.4,5.0*,i,i,i,i
CCOc1ccc2[nH]c3c(NCCO)ncnc3c2c1,i,i,i,nt,-5,i,nt,nt,nt
c1ccc(C2CC(c3cccs3)=NN2c2ccccc2)cc1 (centres undefined),-8.7*,i,i,nt,-14,i,48%*,i,i
COc1cc(C(=O)NCC(c2cccs2)N2CCOCC2)cc(Br)c1OCc1ccccc1 (centres undefined),nt,nt,i,nt,nt,nt,nt,nt,nt
COc1ccc(NC(=O)CN2CCN(c3c(C)cc(C)cc3C)CC2)cc1,i,i,i,nt,-8,i,i,40%*,i
CCc1cc(CNC(=O)C2CCC(=O)N(CCc3cccc(F)c3)C2)on1 (centres undefined),i,i,i,nt,-5,i,nt,nt,nt
Cc1cccc(C(=O)Nc2sc(C(=O)N3CCCC3)c(C)c2C#N)c1,i,i,i,-1.3,-7,i,nt,nt,nt
CN(C)S(=O)(=O)c1cccc(NC(=O)c2ccc3c(c2)OCCO3)c1,i,i,i,nt,-10,i,nt,nt,nt
Cn1c(C(=O)N2CCN(c3cccc(C(F)(F)F)c3)CC2)cc2sccc21,i,i,i,1.6,-14,i,i,i,i
COc1cccc(CN(C)C(=O)CNC(=O)c2sc3ccccc3c2Cl)c1OC,i,i,i,nt,-14,i,i,i,i
O=C(Nc1nnc(-c2ccccc2)o1)C1CCCCC1,i,i,i,nt,-5,i,nt,nt,nt
Cc1ccc(NC(=O)NNC(=O)C2CC(c3cccs3)=NO2)cc1 (centres undefined),i,i,i,nt,-3,i,nt,nt,nt
